# Entries after “also recorded” stand apart in the source; their conditions may differ.
# B1: core^S (N34^546–579-(L6)-C28^628–655), homotrimeric six-helix bundle of gp41 (domain or fragment)
# chain: SGIVQQQNNLLRAIEAQQHLLQLTVWGIKQLQARSGGRGGWMEWDREINNYTSLIHSLIEESQNQQEK
# Key:
# core^S [1] = experiment: SEC titration of C34-AL647 into core^S; assay type: binding, HIV-1; settings: fits of 280 and 609+650 nm peak areas
# core^SP [2] = experiment: SEC titration of C34-AL647 into core^SP; assay type: binding, HIV-1
# 6-helix = experiment: SEC-MALS binding stoichiometry with 6-helix; design: species or system HIV-1; settings: 5-fold molar excess C34, 200 μg 6-helix, 10 mM Tris-HCl pH 7.6, 150 mM NaCl
# core^S [3] = experiment: SEC-MALS binding stoichiometry with core^S; design: species or system HIV-1
# core^SP [4] = experiment: SEC-MALS and SEC displacement of C38 / C38-AL647 from core^SP; assay type: binding, HIV-1; settings: 5-fold molar excess C34, SEC–MALS, confirmed with core^SP-AL647
# core^S [5] = experiment: Native-PAGE band shift with core^S; assay type: binding, HIV-1; settings: 10 μM core^S, 30 min, room temperature, 20% homogeneous gel
# core^S [6] = experiment: Circular dichroism of core^S with and without C34; design: species or system HIV-1
# core^SP [7] = experiment: Circular dichroism of core^SP with and without C34; design: species or system HIV-1; settings: core^SP 2.5 μM trimer, 5-fold excess C34, buffer A pH 7.6, 20 °C
# How it was run: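 CoreSP (N-HR and C-HR peptides counted as one unit) is used at 2.5 μM trimer, alone or with a 5-fold molar excess of C34, in 10 mM Tris-HCl pH 7.6 with 150 mM NaCl. Spectra are recorded at 20 °C in a 0.1 cm path-length flat cell. α-Helical content is estimated by CDNN.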
# N-Cys core^S = experiment: DEER EPR of N-Cys core^S with and without C34; design: species or system HIV-1; settings: 50 μM subunits, 1.2-fold molar excess C34, Q-band, 50 K
# core^S [8] = experiment: ITC with core^S; assay type: binding, HIV-1; settings: C34 0.05–0.1 mM into 5–10 μM core^S, 10 mM Tris-HCl pH 7.6, 150 mM NaCl, 25 °C, iTC200
# 5-helix [9] = settings: 5-fold molar excess C34, 200 μg 5-helix, 10 mM Tris-HCl pH 7.6, 150 mM NaCl
# 5-helix [10] = system: 5-helix
# HIV-1 fusion = settings: ref [17] Markosyan et al.; cited from earlier work
# [11] = target: single-chain five-helix bundle (5-helix) (HIV-1) (UniProt P04578); experiment: SEC-MALS
# [12] = target: single-chain six-helix bundle (6-helix) (HIV-1) (UniProt P04578); experiment: SEC-MALS
# [13] = target: the molecule itself; experiment: composition gradient–MALS
molecule,measurement,setting,value
Ac-C-HR^628–661-NH2 [C34],cooperativity of binding to core^S,core^S [1],no evidence of any cooperativity
same,equilibrium constant for the exchange reaction of C34 with C38,"core^SP [2]; core^SP, value in discussion",0.9
same,cooperativity of exchange with core^SP,core^SP [2]; fits of 609+650 nm peak areas,no evidence of any cooperativity
same,binding to 6-helix (stoichiometry),6-helix,weak binding of C34 as a 1:1 complex
same,binding stoichiometry with core^S,"core^S [3]; 5-fold molar excess C34, 10 mM Tris-HCl pH 7.6, 150 mM NaCl",one core^S trimer to two C34 peptides with no dissociation of the core^S trimer; also recorded: binding of two C34 molecules to one core^S trimer
same,evidence for a 1:3 core^S–(C34)3 complex,core^S [3]; SEC–MALS and band-shift assays,no evidence of the existence of a 1:3 core^S–(C34)3 complex
same,displacement of C38 from core^SP,core^SP [4],binding of C34 to core^SP is accompanied by displacement of C38
same,binding to core^S by native-PAGE,core^S [5],even at 3:1 and 3:2 core^S:C34 ratios (Figure 4C) a significant amount of complex comprising two C34 molecules bound to one core^S trimer is formed; also recorded: binding of C34 is clearly evident
same,increase in helicity of core^S on C34 binding,"core^S [6]; core^S 7 μM trimer, 5-fold molar excess C34, buffer A pH 7.6, 20 °C",~ 18%
same,additional residues in helical conformation of core^S trimer,"core^S [6]; two C34 bound, two C28 C-HR displaced, 5-fold molar excess C34",30 residues
same,change in helicity of core^SP on C34 binding,core^SP [7],no change in helicity
same,effect of C34 on DEER dipolar evolution data / P(r) of N-Cys core^S,N-Cys core^S,negligible effect
same,heat signature in ITC with core^S,core^S [8],did not yield a heat signature
same,binding to 5-helix (stoichiometry),5-helix [9],binds with a 1:1 stoichiometry
same,binding to 5-helix by native-PAGE,"5-helix [10]; native-PAGE, room temperature",binding of C34 is clearly evident
same,stoichiometry of binding to 5-helix by native-PAGE,5-helix [10]; positive control,1:1 stoichiometry of binding
same,time window of fusion inhibitory activity,HIV-1 fusion,"can extend from the point at which the prehairpin intermediate of gp41 becomes accessible through the formation of late prebundle intermediates and labile pore formation, but not after irreversible formation of the six-helix bundle"
"C34 peptide (chemically synthesized, Ac-C-HR^628–661-NH2) (from UniProt P04578 628-661)",stoichiometry N (C34 per 5-helix),[11],1
same,stoichiometry N (C34 per 6-helix),[12],1
B1,Kd,[13],< 250 nM
